Screens as filed in PubChem BioAssay.
UPR XBP1 act = activators of adaptive arm of unfolded protein response (XBP1); activation, % at 20 µM; CHO-XBP1 luciferase reporter, IRE1-XBP1 UPR activation, luminescence; percent of tunicamycin response, DMSO as zero; AID 463104; 0.33% of 330,000 active;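 active = versus positive control, 20 µM dose yields 30% or more activation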
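incubation = overnight seeding at 37 °C, 6 h compound treatment at 37 °C | assay system = CHO-XBP1 cells stably carrying IRE1-XBP1-driven luciferase reporter | input = 1000 cells per well | detection = luciferase luminescence | dosing = single point, 20 µM final compound, 1% DMSO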
TIM10 inh = inhibits growth of TIM10 yeast strain. inhibition, % at 10 µM. 1.4% of 330,000 active. AID 463195. S. cerevisiae TIM10 strain growth, BacTiter-Glo luminescence, 24 h;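 active = inhibition of 40% or more at the single tested concentration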;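 note: wild-type TIM10 isogenic control strain grown at permissive 25 °C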
tim23-1 inh = inhibits growth of tim23-1 mutant yeast; AID 463212; inhibition, % at 20 µM; 1.3% of 330,000 active; S. cerevisiae tim23-1 growth, BacTiter-Glo luminescence, 24 h;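 active = growth inhibition of the mutant yeast at or above 50%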;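 note: temperature-sensitive mutant grown at 25 °C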
UPR CHOP act = apoptotic UPR (CHOP) activation. AID 449763. 0.34% of 330,000 active. activation, % at 10 µM. CHO-CHOP luciferase reporter, luminescence; percent of tunicamycin response over DMSO baseline;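 active = at 10 µM dose, activation of 40% or more, normalized to positive control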
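Test system: CHO CHOP reporter cells. Input: 500 CHO-CHOP cells per well. Medium: F12 with 10% FBS. Technique: luciferase luminescence. Measure: percent activation relative to tunicamycin control. Dosing: 10 µM compound, 0.5% DMSO. Timing: 16-18 h cell attachment, then 6 h compound exposure, 37 °C.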
tim10-1 inh = tim10-1 yeast growth inhibition; 2.2% of 330,000 active; S. cerevisiae tim10-1 ts strain growth, BacTiter-Glo, 24 h; inhibition, % at 20 µM;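 active = inhibition of at least 40%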;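 note: mutant grown at 25 °C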
tim10 confirm = confirmation of TIM10 yeast growth inhibitors; shares compounds with TIM10 inh; S. cerevisiae tim10 strain growth, BacTiter-Glo luminescence, 24 h; inhibition, % at 10 µM; 63% of 4,600 active; AID 463215;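 active = inhibition of yeast growth at or above a set limit in either of two replicates at 10 µM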; note: this counterscreen used the strain with wild-type TIM10
Hits are given with their value; - = inactive; . = no result given. Compounds with a hit are over-represented: about 3.9% of the library has one in this group of screens.

SMILES	UPR XBP1 act	TIM10 inh	tim23-1 inh	UPR CHOP act	tim10-1 inh	tim10 confirm
O=S(=O)(Nc1cc(Cl)ccc1N1CCCCC1)c1cccs1	-	40	-	-	-	-
COc1cc(C(C)=O)ccc1OCC(O)CN1CCN(c2ccc(C)c(C)c2)CC1 (centres undefined)	-	-	-	-	-	.
C/C(=N\NC(=O)CNc1cccc2ccccc12)c1ccccc1	-	42.3	-	-	-	-
O=C(c1cc(-c2cccc(Cl)c2)on1)N1CCCCCC1	-	-	-	-	-	.
CC(=O)Nc1sc2c(c1-c1nc3ccccc3s1)CN(C(C)C)CC2	-	64.6	-	-	-	-
Cn1c(=O)c(C(=O)NNC(=O)c2ccc(Br)cc2)c(O)c2ccccc21	-	64	-	-	-	59
CCOCCc1nnc(NC(=O)CS(=O)(=O)c2ccc(C)cc2)s1	-	-	-	-	-	.
O=C(NC1CCCc2ccccc21)c1ccccc1OC(F)F (centres undefined)	-	-	-	-	-	.
O=C1NC(c2ccc(Br)cc2)Nc2sc3c(c21)CCC3 (centres undefined)	-	-	-	-	-	.
Cc1cc(C(=O)COC(=O)CC2Sc3ccccc3NC2=O)c(C)n1-c1ccccc1 (centres undefined)	-	57	-	-	-	32
COc1ccc(C(C[N+](=O)[O-])c2c(C)[nH]c3ccccc23)cc1OC (centres undefined)	-	-	-	-	-	.
CCCCNC(=O)N1CCN(c2ccccc2OCC)CC1	-	-	-	-	-	.
c1ccc(Cn2c(-c3ccco3)nc3nc4ccccc4nc32)cc1	-	42.7	-	-	-	-
C/C(CCc1ccco1)=N\NC(=O)CNc1cccc2ccccc12	-	-	-	-	-	.
Cc1cc(C)nc(N2CCC(C(=O)N3CCN(c4cc(Cl)ccc4C)CC3)CC2)n1	-	46.8	-	-	-	-
CC(C)(C)c1ccc(OCCC(=O)NNC(=O)c2ccncc2)cc1	-	-	-	-	-	.
CCOC(=O)c1ccc(N2N=C(C)/C(=C/C=C/c3ccco3)C2=O)cc1	-	-	-	-	-	.
Cc1noc(NS(=O)(=O)c2ccc(NC(=O)C(Cl)(Cl)Cl)cc2)c1C	-	-	-	-	-	.
CC(C)Cn1c(SCC(N)=O)nnc1-c1cccc(S(=O)(=O)N2CCOCC2)c1	-	58	-	-	-	-
COc1ccc(CCNC(=O)CNC(=O)c2ccccc2Br)cc1OC	-	-	-	-	-	.
O=C(CSc1ccc2ccccc2n1)N/N=C/c1ccc(O)cc1	-	-	-	-	-	.
NC(=O)NOCc1ccc(Cl)cc1Cl	-	-	-	-	-	.
COc1ccc(S(=O)(=O)N2CCN(C(=O)c3ccc(NC(C)=O)cc3)CC2)cc1	-	-	-	-	-	.
c1ccc(OCCN2CCN(C(c3ccccc3)c3ccccc3)CC2)cc1	-	42	-	-	-	47
O=C(/C=C/c1ccccc1Cl)Nc1cccc(O)c1	-	-	-	-	-	.
SMILES	UPR XBP1 act	TIM10 inh	tim23-1 inh	UPR CHOP act	tim10-1 inh	tim10 confirm
COc1ccc(-c2csc3ncnc(N4CCN(c5ccccc5O)CC4)c23)cc1	-	-	-	-	-	.
CC(C)[C@H](NC(=O)OCc1ccccc1)C(=O)OCC(=O)N1CCN(c2ccccc2)CC1	-	-	-	-	-	.
COc1ccc(OC)c(/C=C/C(=O)N2CCCc3ccccc32)c1	-	-	-	-	-	.
CC(=O)c1ccc(OC(=O)N(c2ccccc2)c2ccccc2)cc1	-	63	-	-	-	-
COc1cc([N+](=O)[O-])ccc1NC(=O)Nn1cnnc1	-	-	-	-	-	.
Cc1ccc(-c2csc(N(CC3CCCO3)C(=O)c3ccco3)n2)cc1 (centres undefined)	-	43.3	-	-	-	42.3
O=C(Nc1ccc(N2CCCCC2)c(Cl)c1)c1ccc2c(c1)OCCO2	-	45	-	-	-	-
O=C(CCN1C(=O)c2ccccc2C1=O)NC(=S)Nc1cccc(Cl)c1	-	41	-	-	-	-
COc1cccc(-n2nnnc2S(C)(=O)=O)c1	-	58.6	-	-	-	47.8
Cc1ccc(CC(=O)OCC(=O)NC2CCCC(C)C2C)cc1C (centres undefined)	-	50	-	-	-	-
O=C(NCC1CCCO1)C1CC(=O)N(c2cccc(Cl)c2)C1 (centres undefined)	-	-	-	-	-	.
Cc1cc(/C=C\c2ccccc2)nc2ccccc12	-	52.8	-	-	-	61.7
Cc1ccc(C)c(N2CCN(C(=O)C3CCN(c4nc(C)cc(C)n4)CC3)CC2)c1	-	-	-	-	-	.
Cc1ccc(C(=O)Nc2ccc(S(=O)(=O)N3CCCC3)cc2)o1	-	-	-	-	-	.
COc1cc(C(=O)Nc2ccc(NC(=O)c3cccc(Cl)c3)nc2)cc(OC)c1OC	-	-	-	-	-	.
Fc1ccccc1NC(=S)NN(Cc1ccccc1)c1ccccc1	-	44	-	-	-	38
Oc1ccc(-c2[nH]ncc2-c2ccc(Cl)cc2)c(O)c1	-	-	-	-	-	.
CC(C)(C)n1nnnc1C(c1cccs1)N(Cc1ccc(Cl)cc1)CC1CCCO1 (centres undefined)	-	41.1	-	-	-	-
Cc1ccc(S(=O)(=O)N2[C@@H](c3ccc(Br)cc3)C(C(=O)O)=CC[C@H]2c2cccs2)cc1	-	95.5	-	-	-	-
O=C(C1CCC(Cn2c(=S)[nH]c3ccccc3c2=O)CC1)N1CCN(c2ccccc2)CC1 (centres undefined)	-	46	-	-	-	37
COc1cc(OC)cc(-c2nc3ccccc3c(=O)n2OC(=O)c2ccccc2C)c1	-	48.3	-	-	-	-
COCCn1c(N)c(N(Cc2ccccc2)C(=O)c2cc(=O)[nH]c3ccccc23)c(=O)[nH]c1=O	-	41	-	-	-	-
O=C(CSc1ccc2ccccc2n1)N/N=C/c1ccccc1O	-	40.8	-	-	-	-
Cc1nc(NC(=O)c2ccccc2)sc1-c1csc(N)n1	-	44	-	-	-	-
COC(=O)N1C(=O)[C@@](CC(C)C)(c2ccccc2)N1C(=O)OC	-	-	-	-	-	.
COC(=O)CCCCCN1C(=O)/C(=C\c2ccncc2)SC1=S	-	42	-	-	-	28
Cn1c(O)c(C2=c3ccccc3=NC2=O)sc1=Nc1ccc(Cl)cc1	-	48.6	-	-	-	-
